Measurements published in ChEMBL document CHEMBL1773012, “Synthesis, spectral, crystal structure and in vitro antimicrobial evaluation of imidazole/benzotriazole substituted piperidin-4-one derivatives” (2011).
Values after ≈ are worked out from the molar mass of the structure shown. Active and inactive are the calls of the source. No cut-off for these calls is given here.

Columns and labels:
Staphylococcus aureus = experiment: Antimicrobial activity against Staphylococcus aureus ATCC 25930 after 24 hrs by two fold serial dilution method; assay type: functional
Summary of the method: (§1)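 Nutrient broth two-fold serial dilution. Inoculum was seeded NB prepared from 24 h nutrient-agar cultures grown at 37 ± 1 °C and adjusted with sterile saline to 1×10⁴–10⁵ CFU. Compounds and reference drugs were tested at 200, 100, 50, 25, 12.5 and 6.25. Tubes were incubated in a BOD incubator, and MIC was read visually after 24 h.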

Klebsiella pneumoniae = experiment: Antimicrobial activity against Klebsiella pneumoniae ATCC 16425 after 24 hrs by two fold serial dilution method; assay type: functional; summary of the method: as §1
Escherichia coli = experiment: Antimicrobial activity against Escherichia coli ATCC 26032 after 24 hrs by two fold serial dilution method; assay type: functional; details: ATCC 26032, 24 h; summary of the method: as §1
Bacillus subtilis = experiment: Antimicrobial activity against Bacillus subtilis ATCC 530 after 24 hrs by two fold serial dilution method; assay type: functional; summary of the method: as §1
Salmonella typhi = experiment: Antimicrobial activity against Salmonella typhi ATCC 25021 after 24 hrs by two fold serial dilution method; assay type: functional, Salmonella enterica subsp. enterica serovar Typhi; details: Salmonella enterica, ATCC 25021, 24 h
Summary of the method: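 Two-fold serial dilution in nutrient broth. Seeded broth was made from 24 h bacterial cultures on nutrient agar grown at 37 ± 1 °C, and the suspension was adjusted with sterile saline to 1×10⁴–10⁵ CFU. Compounds and reference drugs were tested at 200, 100, 50, 25, 12.5 and 6.25. Tubes were incubated in a BOD incubator, and the MIC was read visually after 24 h.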

Rhizopus = experiment: Antimicrobial activity against Rhizopus sp. ATCC 2842 after 72 to 96 hrs by two fold serial dilution method; assay type: functional
Summary of the method: (§2)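 Two-fold serial dilution in Sabouraud dextrose broth. Spores from 24 h to 7-day-old Sabouraud agar slant cultures were suspended in SDB. Compounds and reference drugs were tested at 200, 100, 50, 25, 12.5 and 6.25. Tubes were incubated in a BOD incubator, and MIC was recorded visually after 72–96 h.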

Aspergillus flavus = experiment: Antimicrobial activity against Aspergillus flavus ATCC 525 after 72 to 96 hrs by two fold serial dilution method; assay type: functional; summary of the method: as §2
Aspergillus niger = experiment: Antimicrobial activity against Aspergillus niger ATCC 635 after 72 to 96 hrs by two fold serial dilution method; assay type: functional; summary of the method: as §2
Cryptococcus neoformans = experiment: Antimicrobial activity against Cryptococcus neoformans ATCC 3235 after 72 to 96 hrs by two fold serial dilution method; assay type: functional; summary of the method: as §2
Candida albicans = experiment: Antimicrobial activity against Candida albicans ATCC 3430 by two fold serial dilution method; assay type: functional
Summary of the method: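 Sabouraud dextrose broth two-fold serial dilution. Cells or spores from 24 h to 7-day-old Sabouraud agar slant cultures were suspended in SDB. Test and reference agents were tested at 200, 100, 50, 25, 12.5 and 6.25. Tubes were incubated in a BOD incubator, with MIC read by visual observation.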

SMILES	MIC (Staphylococcus aureus; ATCC 25930, 24 h)	MIC (Klebsiella pneumoniae; ATCC 16425, 24 h)	MIC (Escherichia coli)	MIC (Bacillus subtilis; ATCC 530, 24 h)	MIC (Salmonella typhi)	MIC (Rhizopus)	MIC (Aspergillus flavus)	MIC (Aspergillus niger)	MIC (Cryptococcus neoformans)	MIC (Candida albicans)	MIC (Klebsiella pneumoniae)	MIC (Staphylococcus aureus)	MIC (Bacillus subtilis)
CN[C@@H]1[C@H](O[C@H]2[C@H](O[C@H]3[C@H](O)[C@@H](O)[C@H](N=C(N)N)[C@@H](O)[C@@H]3N=C(N)N)O[C@@H](C)[C@]2(O)C=O)O[C@@H](CO)[C@H](O)[C@H]1O [STREPTOMYCIN]	50 µg/mL (≈ 86 µM)	25 µg/mL (≈ 43 µM)	12.5 µg/mL (≈ 21.5 µM)	12.5 µg/mL (≈ 21.5 µM)	50 µg/mL (≈ 86 µM)	–	–	–	–	–	–	–	–
CC1C(=O)CC(c2ccccc2)N(C(=O)Cn2ccnc2)C1c1ccccc1 (centres undefined)	100 µg/mL (≈ 268 µM)	50 µg/mL (≈ 134 µM)	100 µg/mL (≈ 268 µM)	25 µg/mL (≈ 66.9 µM)	200 µg/mL (≈ 536 µM)	100 µg/mL (≈ 268 µM)	100 µg/mL (≈ 268 µM)	200 µg/mL (≈ 536 µM)	100 µg/mL (≈ 268 µM)	100 µg/mL (≈ 268 µM)	–	–	–
CC(C)C1C(=O)CC(c2ccccc2)N(C(=O)Cn2ccnc2)C1c1ccccc1 (centres undefined)	100 µg/mL (≈ 249 µM)	–	100 µg/mL (≈ 249 µM)	12.5 µg/mL (≈ 31.1 µM)	25 µg/mL (≈ 62.3 µM)	50 µg/mL (≈ 125 µM)	100 µg/mL (≈ 249 µM)	12.5 µg/mL (≈ 31.1 µM)	25 µg/mL (≈ 62.3 µM)	100 µg/mL (≈ 249 µM)	inactive	–	–
COc1ccc(C2C(C)C(=O)C(C)C(c3ccc(OC)cc3)N2C(=O)Cn2ccnc2)cc1 (centres undefined)	100 µg/mL (≈ 223 µM)	200 µg/mL (≈ 447 µM)	25 µg/mL (≈ 55.9 µM)	50 µg/mL (≈ 112 µM)	100 µg/mL (≈ 223 µM)	100 µg/mL (≈ 223 µM)	100 µg/mL (≈ 223 µM)	inactive	50 µg/mL (≈ 112 µM)	6.25 µg/mL (≈ 14 µM)	–	–	–
CC1C(=O)C(C)C(c2cccc(F)c2)N(C(=O)Cn2nnc3ccccc32)C1c1cccc(F)c1 (centres undefined)	50 µg/mL (≈ 105 µM)	25 µg/mL (≈ 52.7 µM)	50 µg/mL (≈ 105 µM)	25 µg/mL (≈ 52.7 µM)	–	100 µg/mL (≈ 211 µM)	200 µg/mL (≈ 421 µM)	200 µg/mL (≈ 421 µM)	100 µg/mL (≈ 211 µM)	inactive	–	–	–
CC1C(=O)C(C)C(c2ccccc2)N(C(=O)Cn2ccnc2)C1c1ccccc1 (centres undefined)	–	100 µg/mL (≈ 258 µM)	6.25 µg/mL (≈ 16.1 µM)	100 µg/mL (≈ 258 µM)	100 µg/mL (≈ 258 µM)	200 µg/mL (≈ 516 µM)	100 µg/mL (≈ 258 µM)	100 µg/mL (≈ 258 µM)	100 µg/mL (≈ 258 µM)	inactive	–	inactive	–
CC1C(=O)C(C)C(c2cccc(F)c2)N(C(=O)Cn2ccnc2)C1c1cccc(F)c1 (centres undefined)	50 µg/mL (≈ 118 µM)	200 µg/mL (≈ 472 µM)	200 µg/mL (≈ 472 µM)	–	50 µg/mL (≈ 118 µM)	25 µg/mL (≈ 59 µM)	inactive	100 µg/mL (≈ 236 µM)	6.25 µg/mL (≈ 14.8 µM)	50 µg/mL (≈ 118 µM)	–	–	inactive
CCC1C(=O)CC(c2ccccc2)N(C(=O)Cn2ccnc2)C1c1ccccc1 (centres undefined)	200 µg/mL (≈ 516 µM)	100 µg/mL (≈ 258 µM)	50 µg/mL (≈ 129 µM)	–	200 µg/mL (≈ 516 µM)	100 µg/mL (≈ 258 µM)	200 µg/mL (≈ 516 µM)	inactive	50 µg/mL (≈ 129 µM)	200 µg/mL (≈ 516 µM)	–	–	inactive
C[C@@H]1[C@H](O)[C@@H](C)/C=C/C=C/C=C/C=C/C=C/C=C/C=C/[C@H](O[C@@H]2O[C@H](C)[C@@H](O)[C@H](N)[C@@H]2O)C[C@@H]2O[C@](O)(C[C@@H](O)C[C@@H](O)[C@H](O)CC[C@@H](O)C[C@@H](O)CC(=O)O[C@H]1C)C[C@H](O)[C@H]2C(=O)O [AMPHOTERICIN B]	–	–	–	–	–	25 µg/mL (≈ 27.1 µM)	50 µg/mL (≈ 54.1 µM)	50 µg/mL (≈ 54.1 µM)	25 µg/mL (≈ 27.1 µM)	25 µg/mL (≈ 27.1 µM)	–	–	–
